Bounds are passed on as bounds.

Assay type in all cases: functional
In assay [1] the test system is HT-29. In words: Cytotoxicity against human HT29 cells at 100 uM after 72 hrs by MTT assay. The settings on record: HT-29, 72 h. The essentials: (§1)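 Log-phase cells in DMEM with 10% FBS (37 °C, 5% CO2) were plated in duplicate at 2500–4000 cells/well. Agent was added 24 h later at a fixed final concentration of 100 µM and left for 72 h continuous exposure. Read-out was MTT absorbance at 540 nm, expressed as percent growth inhibition, where 100% means total growth inhibition.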

Assay [2] deals with SW480. In words: Cytotoxicity against human SW480 cells at 100 uM after 72 hrs by MTT assay. The conditions noted are these: SW480, 72 h. Summed up: as §1
The test system of assay [3] is MCF7. In words: Cytotoxicity against human MCF7 cells at 100 uM after 72 hrs by MTT assay. The settings on record: MCF7, 72 h. Summed up:
as §1

In assay [4] the test system is A2780. In words: Cytotoxicity against human A2780 cells at 100 uM after 72 hrs by MTT assay. The settings on record: A2780, 72 h. The essentials: as §1
Assay [5] concerns NCI-H460. In words: Cytotoxicity against human H460 cells at 100 uM after 72 hrs by MTT assay. The settings on record: NCI-H460, 72 h. Summed up: as §1
Assay [6] relates to A-431. In words: Cytotoxicity against human A431 cells at 100 uM after 72 hrs by MTT assay. The settings on record: A-431, 72 h. The essentials: as §1
The test system of assay [7] is DU-145. In words: Cytotoxicity against human DU145 cells at 100 uM after 72 hrs by MTT assay. The settings on record: DU-145, 72 h. The essentials:
as §1

A short description of assay [8]: Cytotoxicity against human BE2C cells at 100 uM after 72 hrs by MTT assay. The settings on record: BE(2)-C. The essentials:
as §1

The nature of assay [9]: Cytotoxicity against human SJG2 cells at 100 uM after 72 hrs by MTT assay. The settings on record: SJ-G2, 72 h. Summed up:
as §1

In the case of `O=C1[C@@H]2[C@H](C(=O)N1CCCCCCO)[C@@H]1CC[C@H]2O1`, the inhibition at 100 µM in [1] came to 21%; in assay [2] it was 16%; in assay [3] it was 51%; in [4], 18%; in [5], 14%; in assay [6], 6%. Besides, the inhibition at 100 µM in assay [7] was under 10%; in assay [8], 22%; in assay [9] it was 12%.
`CC(CO)N1C(=O)[C@@H]2[C@H](C1=O)[C@@H]1CC[C@H]2O1` (some centres not stated): the inhibition at 100 µM in assay [1], in assay [2], in assay [3], in assay [4], in [5] and in assay [6] was under 10% each time. In addition, the inhibition at 100 µM in assay [7], in assay [8] and in assay [9] was under 10% each time.
Regarding `CCC(CO)N1C(=O)[C@@H]2[C@H](C1=O)[C@@H]1CC[C@H]2O1` (some centres not stated), the inhibition at 100 µM in [1], in assay [2], in assay [3], in assay [4], in assay [5] and in assay [6] was under 10% throughout. For the same molecule, the inhibition at 100 µM in assay [7], in assay [8] and in [9] was under 10% throughout.
For the molecule `O=C1[C@@H]2[C@H](C(=O)N1CCN1CCOCC1)[C@@H]1CC[C@H]2O1`, the inhibition at 100 µM in assay [1], in assay [2], in assay [3], in [4], in assay [5] and in [6] was under 10% in each case. For the same molecule, the inhibition at 100 µM in assay [7], in [8] and in [9] was under 10% in each case.
As to `O=C1[C@@H]2[C@H](C(=O)N1CCCN1CCOCC1)[C@@H]1CC[C@H]2O1`, the inhibition at 100 µM in assay [1], in assay [2], in assay [3], in assay [4], in [5] and in assay [6] was under 10% in each case. For the same molecule, the inhibition at 100 µM in assay [7], in [8] and in [9] was under 10% each time.
Regarding `O=C1[C@@H]2[C@H](C(=O)N1c1ccc([N+](=O)[O-])cc1)[C@@H]1CC[C@H]2O1`, the inhibition at 100 µM in assay [1] is 60%; in assay [2], 44%; in assay [3], over 100%; in [4] it was 53%; in [5], 37%; in assay [6], 13%. Moreover, the inhibition at 100 µM in assay [7] stood at 13%; in [8], 45%; in assay [9] it was 23%.
Take `O=C(O)c1ccc(N2C(=O)[C@@H]3[C@H](C2=O)[C@@H]2CC[C@H]3O2)cc1`: the inhibition at 100 µM in assay [1], in assay [2], in assay [3], in [4], in assay [5] and in assay [6] was under 10% throughout. In addition, the inhibition at 100 µM in assay [7], in assay [8] and in assay [9] was under 10% in each case.
As for `O=C1[C@@H]2[C@H](C(=O)N1CCCN1C(=O)[C@@H]3[C@H](C1=O)[C@@H]1CC[C@H]3O1)[C@@H]1CC[C@H]2O1`, the inhibition at 100 µM in [1] was 10%; in assay [2] it was 16%; in assay [3] it was 52%; in assay [4], 31%; in assay [5] it was 18%; in assay [6] it was 10%. Also, the inhibition at 100 µM in assay [7] is 13%; in assay [8], 10%; in assay [9], 10%.
Consider `CCCCCCCCCCCCCCN1C(=O)[C@@H]2[C@H](C1=O)[C@@H]1CC[C@H]2O1`, for which the GI50 in assay [1] was determined as 19 µM; in assay [2], 52 µM; in assay [3], 43 µM; in assay [4] it was 35 µM; in assay [5], 66 µM; in [6] it was 47 µM. Moreover, the GI50 is 73 µM in assay [7], 50 µM in [8] and 49 µM in assay [9].
Consider `COc1ccc(CN2C(=O)[C@@H]3[C@H](C2=O)[C@@H]2CC[C@H]3O2)cc1`, for which the inhibition at 100 µM worked out at 45% in assay [1]; 24% in assay [2]; 64% in assay [3]; 20% in assay [4]; 23% in assay [5]; 14% in [6]. Also, the inhibition at 100 µM in [7] is under 10%; in [8], 29%; in assay [9], 11%.
`O=C1[C@@H]2[C@H](C(=O)N1CCCCCCCCCCCCN1C(=O)[C@@H]3[C@H](C1=O)[C@@H]1CC[C@H]3O1)[C@@H]1CC[C@H]2O1`: the GI50 was 8.3 µM in assay [1]; 24 µM in [2]; 18 µM in assay [3]; 19 µM in [4]; 31 µM in assay [5]; 18 µM in assay [6]. Further, the values for the GI50 in [7], in assay [8] and in [9] were 60 µM, 17 µM and 43 µM, respectively.
As for `O=C1[C@@H]2[C@H](C(=O)N1N1CCOCC1)[C@@H]1CC[C@H]2O1`, the inhibition at 100 µM was 29% in assay [1]; 29% in assay [2]; 12% in assay [3]; 7% in [4]; 18% in assay [5]; 30% in [6]. Besides, the inhibition at 100 µM in assay [7] amounted to 3%; in [8], 39%; in [9], 3%.
Consider `CC(C)(CO)N1C(=O)[C@@H]2[C@H](C1=O)[C@@H]1CC[C@H]2O1`, for which the inhibition at 100 µM in [1], in [2], in assay [3], in [4], in assay [5] and in assay [6] was under 10% in each case. For the same molecule, the inhibition at 100 µM in [7], in [8] and in assay [9] was under 10% throughout.
With `CCN1C(=O)[C@@H]2[C@H](C1=O)[C@@H]1CC[C@H]2O1`, the inhibition at 100 µM in [1], in [2], in assay [3], in [4], in [5] and in assay [6] was under 10% throughout. Further, the inhibition at 100 µM in assay [7], in assay [8] and in assay [9] was under 10% in each case.
In the case of `O=C1[C@@H]2[C@H](C(=O)N1c1ccc(O)cc1)[C@@H]1CC[C@H]2O1`, the inhibition at 100 µM turned out to be 47% in assay [1]; 21% in assay [2]; 22% in assay [3]; 15% in assay [4]; 12% in assay [5]; 27% in assay [6]. Moreover, the values for the inhibition at 100 µM in assay [7], in [8] and in assay [9] were under 10%, 14% and 44%, respectively.
For `O=C(O)CCCN1C(=O)[C@@H]2[C@H](C1=O)[C@@H]1CC[C@H]2O1`, the inhibition at 100 µM in assay [1], in [2], in assay [3], in assay [4], in assay [5] and in [6] was under 10% in each case. In addition, the inhibition at 100 µM in assay [7], in [8] and in [9] was under 10% throughout.
For the molecule `O=C(O)CCCCCN1C(=O)[C@@H]2[C@H](C1=O)[C@@H]1CC[C@H]2O1`, the inhibition at 100 µM in assay [1] was determined as 14%; in [2], 11%; in [3], 47%; in assay [4] it was 52%; in assay [5] it was 12%; in [6], 11%. The inhibition at 100 µM in assay [7] is 12%; in assay [8] it was 22%; in [9], under 10%.
Consider `O=C1[C@@H]2[C@H](C(=O)N1c1ccccc1)[C@@H]1CC[C@H]2O1`, for which the inhibition at 100 µM in assay [1] was 63%; in assay [2], 78%; in assay [3], over 100%; in assay [4], 90%; in [5], 50%; in assay [6], 25%. In addition, the inhibition at 100 µM worked out at 24% in assay [7], 54% in [8] and 42% in assay [9].

The values are drawn from ChEMBL document CHEMBL1149648, “Norcantharimides, synthesis and anticancer activity: Synthesis of new norcantharidin analogues and their anticancer evaluation” (2007).
